# “Also recorded” adds a separate entry of the source.
# Legend:
# K562 = assay: Antiproliferation cell assay; format: cell-based, human; conditions: Homo sapiens, K562, 72 h, read-out: Cellular inhibition IC50 K562
# Procedure, shortened: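 K562 (ATCC) cells were grown in RPMI-1640 with 10% FBS, penicillin, streptomycin and 2 mmol/L glutamine at 37 °C in humidified CO2. Log-phase cells were seeded at ~3000/well, rested overnight, then exposed to test compound or vehicle for 72 h (10 mmol/L DMSO stocks). CCK-8 was read as OD450−OD650, with viability normalised to no-cell blank and vehicle wells. IC50 came from concentration–response curve fitting, mean ± SD.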
# Bcr-Abl^T315I = Bcr-Abl^T315I (Homo sapiens, UniProt P00519+P11274, T315I); assay: Western blot degradation study in Ba/F3 cells expressed Bcr-Abl^T315I; format: cell-based; conditions: for DR against Ba/F3 Bcr-Abl^T315I (%) 100 nmol/L / DR against Ba/F3 Bcr-Abl^T315I (%) 300 nmol/L: 24 h treatment, Western blot
# Ba/F3 Bcr-Abl^T315I = assay: Antiproliferation cell assay; format: cell-based; conditions: Mus musculus, BaF3, 72 h, read-out: Cellular inhibition IC50 Ba/F3 Bcr-Abl^T315I
# Ba/F3 Bcr-Abl^WT = assay: Antiproliferation cell assay; format: cell-based; conditions: Mus musculus, BaF3, 72 h, read-out: Cellular inhibition IC50 Ba/F3 Bcr-Abl^WT
# Bcr-Abl^WT = Bcr-Abl^WT (Homo sapiens, UniProt P00519+P11274); assay: Western blot degradation study in K562 cells; format: cell-based
# [1] = test system: Ba/F3 Bcr-Abl^T315I xenograft; assay: In vivo antitumor efficacy, Ba/F3 Bcr-Abl^T315I xenograft model; set-up: species or system CB17-SCID mice
# Procedure, shortened: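 Ba/F3 Bcr-AblT315I cells in normal saline were implanted s.c. in the right flank of CB17-SCID mice (2 × 10^6 cells/0.1 mL). Mice were randomised at mean tumour volume 100–200 mm3 and dosed i.p. every two days at 10 or 20 mg/kg. Vehicle was 5% DMSO + 10% solutol + 85% saline. Body weight and tumour volume (L × W²/2) were recorded every two days. Terminal tumours were formalin-fixed, paraffin-sectioned and TUNEL-stained.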
# [2] = Pharmacokinetics in mice, single i.p. injection; format: in vivo, ICR mice; conditions: 20 mg/kg
# [3] = molecular target: Bcr-Abl^T315I / CRBN E3 ligase (UniProt P00519+P11274+Q8C7D2, T315I); assay: Co-immunoprecipitation in Ba/F3 Bcr-Abl^T315I cells; format: cell-based; conditions: 24 h treatment
# Procedure, shortened: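 After 24 h exposure to a range of test compound concentrations, cells were lysed on ice in RIPA with protease and phosphatase inhibitors. Protein was BCA-quantified and equalised; ~4/5 of each lysate went to IP and the rest served as input. Anti-c-Abl antibody was added overnight at 4 °C, then protein A+G agarose for 2 h at 4 °C. Beads were washed five times in RIPA without inhibitors, and complexes were immunoblotted for CRBN.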
Structure (SMILES),IC50 (K562),DR against Ba/F3 Bcr-Abl^T315I (%) 100 nmol/L (Bcr-Abl^T315I; 100 nmol/L),DR against Ba/F3 Bcr-Abl^T315I (%) 300 nmol/L (Bcr-Abl^T315I),IC50 (Ba/F3 Bcr-Abl^T315I),IC50 (Ba/F3 Bcr-Abl^WT),degradation on K562 cells expressing Bcr-Abl (Bcr-Abl^WT; 24 h treatment (data not shown)),degradation potency relative to GZD824 (Bcr-Abl^T315I; DR at 300 nmol/L),improvement of DR compared with 7a (Bcr-Abl^T315I; DR at 300 nmol/L),"treatment time after which Bcr-Abl^WT was substantially reduced in K562 cells (Bcr-Abl^WT; 100 nmol/L, time-course)","treatment time after which Bcr-Abl^T315I protein level was substantially reduced (Bcr-Abl^T315I; 100 nmol/L, time-course)","Bcr-Abl^T315I degradation after preincubation with proteasome inhibitor MG132 (Bcr-Abl^T315I; 20 μmol/L MG132, then 7o 24 h at 100 and 300 nmol/L)","treatment time of maximum degradation (Bcr-Abl^T315I; Ba/F3 Bcr-Abl^T315I, time-course)","tumor growth inhibition (TGI) ([1]; 20 mg/kg, i.p., q2d, 10 consecutive days)","body weight loss relative to the vehicle matched controls ([1]; 20 mg/kg, i.p., q2d, during the treatment)",mortality ([1]; during the treatment),"tumor growth (in words) ([1]; i.p., once every two days)","apoptosis in xenograft tumor (TUNEL) ([1]; mouse, in vivo)",plasma concentration over time [2],mechanism of Bcr-Abl^T315I degradation (Co-IP) [3]
"Cc1ccc(C(=O)Nc2ccc(CN3CCN(C)CC3)c(C(F)(F)F)c2)cc1C#Cc1cnc2[nH]ncc2c1 [GZD824, reference compound]",0.0016 ± 0.0007 µM,2.59%,20.62%,0.031 ± 0.0117 µM,0.0068 ± 0.0053 µM,,,,,,,,,,,,,,
"Cc1ccc(C(=O)Nc2ccc(CN3CCN(CCOCCOCCOCCC(=O)Nc4cccc5c4C(=O)N(C4CCC(=O)NC4=O)C5=O)CC3)c(C(F)(F)F)c2)cc1C#Cc1cnc2[nH]ncc2c1 (centres unmarked) [compound 7h, 3-((1H-Pyrazolo[3,4-b]pyridin-5-yl)ethynyl)-N-(4-((4-(2-(2-(2-(3-((2-(2,6-dioxopiperidin-3-yl)-1,3-dioxoisoindolin-4-yl)amino)-3-oxopropoxy)ethoxy)ethoxy)ethyl)piperazin-1-yl)methyl)-3-(trifluoromethyl)phenyl)-4-methylbenzamide]",0.0137 ± 0.0093 µM,16.86%,78.34%,0.0834 ± 0.0316 µM,0.0106 ± 0.0026 µM,,,about 2 fold,,,,,,,,,,,
"Cc1ccc(C(=O)Nc2ccc(CN3CCN(CCCCCCC(=O)Nc4cccc5c4C(=O)N(C4CCC(=O)NC4=O)C5=O)CC3)c(C(F)(F)F)c2)cc1C#Cc1cnc2[nH]ncc2c1 (centres unmarked) [compound 7o, 3-((1H-Pyrazolo[3,4-b]pyridin-5-yl)ethynyl)-N-(4-((4-(7-((2-(2,6-dioxopiperidin-3-yl)-1,3-dioxoisoindolin-4-yl)amino)-7-oxoheptyl)piperazin-1-yl)methyl)-3-(trifluoromethyl)phenyl)-4-methylbenzamide]",0.0077 ± 0.0018 µM,69.89%,94.23%,0.0268 ± 0.0097 µM,0.0042 ± 0.0002 µM,,,,36 h,6 h,successfully rescue,24 h,90.8%,< 5%,no mortality,substantial tumor regression; also recorded: suppresses the growth,induced apoptosis,high plasma concentrations maintained over 48 h,mediated by CRBN E3 ubiquitin pathway

# The next lines start with results.
IC50 (K562),DR against Ba/F3 Bcr-Abl^T315I (%) 100 nmol/L (Bcr-Abl^T315I; 100 nmol/L),DR against Ba/F3 Bcr-Abl^T315I (%) 300 nmol/L (Bcr-Abl^T315I),IC50 (Ba/F3 Bcr-Abl^T315I),IC50 (Ba/F3 Bcr-Abl^WT),degradation on K562 cells expressing Bcr-Abl (Bcr-Abl^WT; 24 h treatment (data not shown)),degradation potency relative to GZD824 (Bcr-Abl^T315I; DR at 300 nmol/L),improvement of DR compared with 7a (Bcr-Abl^T315I; DR at 300 nmol/L),Structure (SMILES),"treatment time after which Bcr-Abl^WT was substantially reduced in K562 cells (Bcr-Abl^WT; 100 nmol/L, time-course)","treatment time after which Bcr-Abl^T315I protein level was substantially reduced (Bcr-Abl^T315I; 100 nmol/L, time-course)","Bcr-Abl^T315I degradation after preincubation with proteasome inhibitor MG132 (Bcr-Abl^T315I; 20 μmol/L MG132, then 7o 24 h at 100 and 300 nmol/L)","treatment time of maximum degradation (Bcr-Abl^T315I; Ba/F3 Bcr-Abl^T315I, time-course)","tumor growth inhibition (TGI) ([1]; 20 mg/kg, i.p., q2d, 10 consecutive days)","body weight loss relative to the vehicle matched controls ([1]; 20 mg/kg, i.p., q2d, during the treatment)",mortality ([1]; during the treatment),"tumor growth (in words) ([1]; i.p., once every two days)","apoptosis in xenograft tumor (TUNEL) ([1]; mouse, in vivo)",plasma concentration over time [2],mechanism of Bcr-Abl^T315I degradation (Co-IP) [3]
0.0464 ± 0.0212 µM,5.33%,14.25%,0.0701 ± 0.0343 µM,0.0361 ± 0.0009 µM,,,,"Cc1ccc(C(=O)Nc2ccc(CN3CCN(CCCCCCCCCCC(=O)Nc4cccc5c4C(=O)N(C4CCC(=O)NC4=O)C5=O)CC3)c(C(F)(F)F)c2)cc1C#Cc1cnc2[nH]ncc2c1 (centres unmarked) [7q, 3-((1H-Pyrazolo[3,4-b]pyridin-5-yl)ethynyl)-N-(4-((4-(11-((2-(2,6-dioxopiperidin-3-yl)-1,3-dioxoisoindolin-4-yl)amino)-11-oxoundecyl)piperazin-1-yl)methyl)-3-(trifluoromethyl)phenyl)-4-methylbenzamide]",,,,,,,,,,,
0.19 ± 0.0266 µM,13.75%,28.73%,0.399 ± 0.248 µM,0.3637 ± 0.0024 µM,,,,"Cc1ccc(C(=O)Nc2ccc(CN3CCN(CCCCCCCCCCCCCCC(=O)Nc4cccc5c4C(=O)N(C4CCC(=O)NC4=O)C5=O)CC3)c(C(F)(F)F)c2)cc1C#Cc1cnc2[nH]ncc2c1 (centres unmarked) [7t, 3-((1H-Pyrazolo[3,4-b]pyridin-5-yl)ethynyl)-N-(4-((4-(15-((2-(2,6-dioxopiperidin-3-yl)-1,3-dioxoisoindolin-4-yl)amino)-15-oxopentadecyl)piperazin-1-yl)methyl)-3-(trifluoromethyl)phenyl)-4-methylbenzamide]",,,,,,,,,,,
0.0079 ± 0.0052 µM,−15.35%,39.01%,0.0832 ± 0.0278 µM,0.01 ± 0.0021 µM,does not exhibit obvious degradation,2 fold,,"Cc1ccc(C(=O)Nc2ccc(CN3CCN(CCOCCOCCC(=O)Nc4cccc5c4C(=O)N(C4CCC(=O)NC4=O)C5=O)CC3)c(C(F)(F)F)c2)cc1C#Cc1cnc2[nH]ncc2c1 (centres unmarked) [compound 7a, 3-((1H-Pyrazolo[3,4-b]pyridin-5-yl)ethynyl)-N-(4-((4-(2-(2-(3-((2-(2,6-dioxopiperidin-3-yl)-1,3-dioxoisoindolin-4-yl)amino)-3-oxopropoxy)ethoxy)ethyl)piperazin-1-yl)methyl)-3-(trifluoromethyl)phenyl)-4-methylbenzamide]",,,,,,,,,,,

# — article PMC8148061 (Acta Pharmaceutica Sinica. B, 2020)
